Experimental data published in ChEMBL document CHEMBL1146008, “Design, synthesis, and evaluation of novel biarylpyrimidines: a new class of ligand for unusual nucleic acid structures” (J Med Chem, 2006).

Tests used:
Nucleic Acid = assay: Inhibition of telomerase by TRAP assay; type: nucleic-acid assay, Homo sapiens
How it was run: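 Human telomerase activity measured with a commercially available telomeric repeat amplification protocol (TRAP) kit. The value is the concentration giving 50% inhibition (telIC50). An internal reference telomerase inhibitor (BSU-1021) was run in the same assay.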

SF-268 = assay: Inhibition of human SF268 cell growth at 100 uM relative to control; type: functional; details: values are per cent of control
MCF7 = assay: Inhibition of human MCF7 cell growth at 100 uM relative to control; type: functional; details: values are per cent of control
NCI-H460 = assay: Inhibition of human NCI-H460 cell growth at 100 uM relative to control; type: functional; details: values are per cent of control

| IC50 (Nucleic Acid) | Compound | growth, % of control at 100 µM (SF-268) | growth, % of control at 100 µM (MCF7) | growth, % of control at 100 µM (NCI-H460) |
| --- | --- | --- | --- | --- |
| > 40 µM | CN(C)CCSc1ccc(-c2cc(-c3ccc(SCCN(C)C)cc3)ncn2)cc1 | – | – | – |
| – | CCN(CC)CCSc1ccc(-c2cc(-c3ccc(SCCN(CC)CC)cc3)ncn2)cc1 | 85% | 83% | 98% |
| – | OCCSc1ccc(-c2cc(-c3ccc(SCCO)cc3)ncn2)cc1 | 119% | 97% | 99% |
| > 40 µM | c1nc(-c2ccc(SCCN3CCCCC3)cc2)cc(-c2ccc(SCCN3CCCCC3)cc2)n1 | 79% | 68% | 98% |
| > 40 µM | CN(C)CCNC(=O)c1ccc(-c2cc(-c3ccc(C(=O)NCCN(C)C)cc3)ncn2)cc1 | 108% | 96% | 100% |
| – | c1nc(-c2ccc(SCCN3CCOCC3)cc2)cc(-c2ccc(SCCN3CCOCC3)cc2)n1 | 102% | 95% | 96% |
| > 40 µM | COCCSc1ccc(-c2cc(-c3ccc(SCCOC)cc3)ncn2)cc1 | 106% | 33% | 94% |
| 10 µM | CCN(CC)CCNC(=O)c1ccc(-c2cc(-c3ccc(C(=O)NCCN(CC)CC)cc3)ncn2)cc1 | – | – | – |
| – | O=C(NCCO)c1ccc(-c2cc(-c3ccc(C(=O)NCCO)cc3)ncn2)cc1 | 104% | 83% | 104% |
